In paper PMC3025495 (The lancet oncology, 2010):
Read-outs that look alike come from different tables or passages of the source.

Legend:
[1] = system: human hematopoietic progenitors: erythroid precursors; assay: Methylcellulose-based in vitro colony forming assay, erythroid precursors; assay type: cell-based; details: read-out: IC50, growth inhibition of erythroid precursors
[2] = system: human hematopoietic progenitors: common myeloid precursors; assay: Methylcellulose-based in vitro colony forming assay, common myeloid precursors; assay type: cell-based; details: read-out: IC50, growth inhibition of common myeloid precursors
BH3-only proteins = details: no reference printed with the sentence; cited from earlier work
[3] = system: murine xenograft model of acute lymphocytic leukemia; details: ref [11]; cited from earlier work
CD3+ cells (T-cells) = assay: Pharmacodynamic effect on circulating CD3+ cells; assay type: in vivo, human; details: after 14 days of drug exposure (day 14 of cycle 1), at least 200 mg
In short: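 Patients with relapsed or refractory lymphoid malignancies took the test compound orally each day. Two schedules were used: days 1–14 of a 21-day cycle, or continuous dosing after a 150 mg lead-in lasting 7–14 days. Circulating CD3+ counts were compared with baseline. The P-value for the change from baseline came from a Sign-test because the data were skewed.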

[4] = system: BCL-2 dependent human small cell lung cancer (SCLC) cell line; details: within 2 hours of treatment; ref [11], [27]; cited from earlier work
[5] = system: relapsed/refractory lymphoid malignancies; assay: Tumor response and survival; assay type: in vivo, human
[6] = system: patients with relapsed or refractory lymphoid malignancies; assay: Phase 1 dose-escalation study: toxicity and DLT
clinical = details: human, in vivo
[7] = human, in vivo
[8] = system: patients with relapsed or refractory lymphoid malignancies; details: in vivo
circulating platelets = assay: Pharmacodynamic effect on circulating platelets; assay type: in vivo, human; details: platelet nadir versus navitoclax AUC, n=35 patients
[9] = system: BCL-XL and BCL-2 over expressing prolymphocytic murine cell lines; details: coimmunoprecipitation; ref [11], [27]; cited from earlier work
hematological cell lines = details: in 11 of 23 hematological cell lines, ref [10]; cited from earlier work
[10] = Pharmacokinetic profile in patients
[11] = system: xenograft model of mantle cell lymphoma; details: ref [11]; cited from earlier work
animal models = assay: Projected effective exposure from animal models; assay type: in vivo; details: based on animal models
patients = details: cited from earlier work; for clinical activity: clinical testing, [24]; for clinical activity / on-target pharmacodynamic effects on platelets: ref [23]; for dose-limiting toxicities: gossypol ref [23], obatoclax ref [24]; for on-target pharmacodynamic effects on platelets: review of toxicities, [25]–[28]
[12] = Grade 1/2, Continuous (21/21) Schedule MTD 325 mg (N=5)
[13] = Grade 1/2, Intermittent (14/21) Schedule All Patients (N=38)
[14] = Grade 3/4, Continuous (21/21) Schedule All Patients (N=17)
[15] = Grade 3/4, Continuous (21/21) Schedule MTD 325 mg (N=5)
[16] = Grade 3/4, Intermittent (14/21) Schedule All Patients (N=38)
[17] = Grade 3/4, Intermittent (14/21) Schedule MTD 315 mg (N=9)

For CN(C)CC[C@H](CSc1ccccc1)Nc1ccc(S(=O)(=O)NC(=O)c2ccc(N3CCN(Cc4ccccc4-c4ccc(Cl)cc4)CC3)cc2)cc1[N+](=O)[O-] [ABT-737], the IC50 [1] is given as 1000 nM, the IC50 [2] is given as 900 nM and the “binding affinity relative to previously reported compounds” value (BH3-only proteins) is given as “two to three orders of magnitude greater”.

In the case of CC1(C)CCC(c2ccc(Cl)cc2)=C(CN2CCN(c3ccc(C(=O)NS(=O)(=O)c4ccc(N[C@H](CCN5CCOCC5)CSc5ccccc5)c(S(=O)(=O)C(F)(F)F)c4)cc3)CC2)C1 [Navitoclax], the “tumor response in xenograft” value [3] is listed as “durable and complete tumor regressions”, the “median reduction of circulating CD3+ cells” value (CD3+ cells (T-cells)) is listed as 241 CD3+ cells/µl and the cytochrome c [4] is listed as “increase”. The “cytosolic BAX” value [4] was “dose-dependent decrease”, the “median PFS” value ([5]; 16 patients with follicular lymphoma, IQR 42-92) was 88 days and the “patients achieving a PR” value ([5]; CLL/SLL patients with measurable adenopathy) was 8 of 16. For the same compound, the “PR in NK/T-cell lymphoma” value ([5]; NK/T-cell lymphoma) was “single patient”, the median overall survival ([5]; all 20 patients with CLL/SLL) was “has not been reached” and the “median PFS” value ([5]; all 20 patients with CLL/SLL, IQR 49-309) was 246 days. For the same compound, the “reduction in leukemia cells” value ([5]; all seven patients with CLL) was no less than 50%, the “patients with measurable tumor reduction” value ([5]; follicular lymphoma) was 6 of 16 and the “patients with some tumor reduction” value ([5]; patients with evaluable adenopathy, all dose levels) was 21 of 46. For the same compound, the “cycles until response, median (range)” value ([5]; responders across dose levels and tumor types) was 3.5 (2–10) cycles, the “All Infections, patients n (%)” value [6, 12] was 5 (100%) and the “Herpes Zoster, patients n (%)” value [6, 12] was 1 (20%). For the same compound, the “All Infections, patients n (%)” value [6, 13] was 25 (66%), the “Herpes Zoster, patients n (%)” value [6, 13] was 0 and the “All Infections, patients n (%)” value ([6]; Grade 1/2, Intermittent (14/21) Schedule MTD 315 mg (N=9)) was 8 (89%). For the same compound, the “All Infections, patients n (%)” value [6, 14] was 0, the “Herpes Zoster, patients n (%)” value [6, 14] was 0 and the “All Infections, patients n (%)” value [6, 15] was 0. The “Herpes Zoster, patients n (%)” value [6, 15] was 0, the “All Infections, patients n (%)” value [6, 16] was 6 (16%) and the “Herpes Zoster, patients n (%)” value [6, 16] was 1 (3%). For the same compound, the “All Infections, patients n (%)” value [6, 17] was 1 (11%), the “Herpes Zoster, patients n (%)” value [6, 17] was 0 and the safe tolerated dose ([6]; intermittent (14/21) schedule, oral once daily) was 315 mg. For the same compound, the “patients who required at least one dose reduction” value ([6]; overall dose levels) was 11 patients, the half-life (clinical) was roughly 1020 min and the “dose levels at which projected effective exposure was achieved” value [7] was “at least 315 mg/day”. The t½ ([7]; 315 mg) was 15·1 ± 3·0 h, the “increase of oral bioavailability by food” value ([7]; po) was “approximately 20%” and the “CL/F (apparent oral clearance)” value ([7]; po, 315 mg) was 4·1 ± 2·1 L/h. For the same compound, the “All Infections, patients n (%)” value ([8]; human) was 14 (82%), the “Herpes Zoster, patients n (%)” value ([8]; human) was 1 (6%) and the “dose selected for phase II study” value ([8]; human) was 325 mg. The “grade 1/2 fatigue, number of patients” value ([8]; human) was 21 patients, the “grade 3/4 neutropenia, number of patients” value ([8]; human) was 17 patients and the “grade 3/4 thrombocytopenia, number of patients” value ([8]; human) was 29 patients. The “recommended phase 2 dose” value ([8]; human) was 325 g/day, the “patients who developed respiratory infections and/or bronchitis” value [8] was “Eight” and the “patients who withdrew their consent for treatment” value [8] was 6 patients. For the same compound, the “severity of the platelet nadirs” value (circulating platelets) was “concentration dependent”, the “BIM:BCL-2 family protein interactions” value [9] was “dose-dependent decrease” and the EC50 (hematological cell lines) was less than 1000 nM. For the same compound, the “time to peak concentrations (Cmax) post-dose” value ([10]; 14/21-day schedule, overall) was “approximately 9 hours”, the “detection in urine (renal elimination)” value ([10]; 24-hour urine collection after dosing on C1 D–3) was “could not be detected” and the “dose dependence of exposure” value ([10]; between 10 mg and 440 mg) was “dose-proportional”. The “effect on cure rate of rituximab plus chemotherapy” value [11] was “significantly improved” and the “projected effective exposure (AUC)” value (animal models) was 55 to 88 µg·h/mL.

For Cc1cc2c(C(C)C)c(O)c(O)c(C=O)c2c(O)c1-c1c(C)cc2c(C(C)C)c(O)c(O)c(C=O)c2c1O [gossypol], the clinical activity (patients) is given as “little to no clinical activity”, the dose-limiting toxicities (patients) is given as “gastrointestinal side effects” and the “on-target pharmacodynamic effects on platelets” value (patients) is given as “no on-target pharmacodynamic effects on platelets”.

For COC1=CC(c2cc3ccccc3[nH]2)=N/C1=C\c1[nH]c(C)cc1C [obatoclax], the clinical activity (patients) is given as “little to no clinical activity”, the dose-limiting toxicities (patients) is given as “Infusion-related somnolence and neurologic symptoms” and the “on-target pharmacodynamic effects on platelets” value (patients) is given as “no on-target pharmacodynamic effects on platelets”.
